# Screening data (PubChem)
# rRNA inh HTS – inhibits bacterial ribosomal RNA function over humanized ribosomes. E. coli WT GFP vs humanized-ribosome RFP mutants, fluorescence, 24 h; hits give low values; DMSO median 0, no signal -100. GFP signal change (wild-type ribosome), % (concentration not given with the values). 350,000 compounds, 1.6% hits. AID 720706;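 active = significant combined selectivity score with lowered wild-type GFP, culture density cut under 30%, mutant RFP and density less affected; inactive = any of these conditions unmet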
# SR-BI uptake up – activators of SR-BI mediated HDL lipid uptake; CHO ldlA[mSR-BI] cells, DiI-HDL uptake fluorescence, 3 h; 100 = double the neutral-control signal; 320,000 compounds, 0.096% hits; activation, % at 12.5 µM; AID 504775;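 active = mean replicate activation of at least 60% and every replicate at or above 60%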
#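 Material – SR-BI-overexpressing, LDLR-lacking CHO cells · Medium – BSA-supplemented, HEPES-buffered Ham's F12, pH 7.4 · Doses – single concentration · Times – compound with DiI-HDL co-incubation, 3 h at 37 °C · Measured by – bottom-read fluorescence, 550/595 nm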
# dFosB activator – activators of mouse delta FosB homodimer | purified delta FosB, TAMRA-CDK5 oligo fluorescence polarization; percent of positive-control signal above neutral wells | activation, % at 25 µM | 340,000 compounds, 0.99% hits | AID 493131;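 active = mean activation above about 17%, with every replicate also reaching it, limit read from the data, passing the limit was not always enough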
# PvdQ inh – P. aeruginosa PvdQ acylase inhibition; 340,000 compounds, 0.063% hits; inhibition, % at 10 µM; purified PvdQ acylase, fluorescence plate reader; in the data active = inhibition above about 30%, passing the limit was not always enough
# Xi reactivation – reactivates the inactive X chromosome in mouse fibroblasts; activation, % at 7.58 µM; 360,000 compounds, 0.055% hits; XiGFP mouse fibroblasts, % GFP-positive cells imaging, 3 d; cells co-treated with 5-aza-dC sensitizer; scaled so ellipticine positive control = 100%;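 active = mean normalized replicate activation at least 10% and every replicate at or above 10%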
#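 System: 68-5-11 XiGFP fibroblast line | Buffer or medium: DMEM containing 5-aza-dC | Compound: Single point | Times: Compounds 3 days, fix/stain 15 min at room temperature | Benchmarks: Positive control ellipticine, 6 µM final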
# SR-BI DiI inh – mouse SR-BI HDL lipid transfer inhibition | ldlA[mSR-BI] CHO cells, DiI-HDL uptake fluorescence, 3 h | inhibition, % at 12.5 µM | 320,000 compounds, 0.96% hits | AID 488896;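 active = mean replicate inhibition of at least 70% and a set share of replicates each scoring 70 or more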
# Target sequence (Q61009 whole entry, looked up): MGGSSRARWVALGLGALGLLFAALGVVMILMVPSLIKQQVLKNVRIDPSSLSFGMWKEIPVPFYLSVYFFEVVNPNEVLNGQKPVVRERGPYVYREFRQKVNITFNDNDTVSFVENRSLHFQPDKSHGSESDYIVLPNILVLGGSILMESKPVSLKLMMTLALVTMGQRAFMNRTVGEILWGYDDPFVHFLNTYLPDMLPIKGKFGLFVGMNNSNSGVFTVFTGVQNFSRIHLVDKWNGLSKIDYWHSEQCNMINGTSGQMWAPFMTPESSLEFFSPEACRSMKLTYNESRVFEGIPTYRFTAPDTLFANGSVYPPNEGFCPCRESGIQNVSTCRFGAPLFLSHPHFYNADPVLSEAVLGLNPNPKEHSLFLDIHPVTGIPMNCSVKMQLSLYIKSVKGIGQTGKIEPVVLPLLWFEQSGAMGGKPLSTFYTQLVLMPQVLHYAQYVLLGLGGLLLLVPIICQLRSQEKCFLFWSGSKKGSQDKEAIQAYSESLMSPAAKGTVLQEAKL
# Numbers stand for hits; n = inactive; u = inconclusive; x = no result given. Only some compounds are listed: those with a hit (about 2.6% of all), similar ones and a draw of the others.
SMILES,rRNA inh HTS,SR-BI uptake up,dFosB activator,PvdQ inh,Xi reactivation,SR-BI DiI inh
Cc1cccc(CNc2ccc(C(CC(N)=O)NC(=O)Cc3cccc4ccccc34)cc2[N+](=O)[O-])c1 (configuration not stated),n,n,n,n,n,n
Cc1ccccc1-n1c(-c2ccc3ccccc3n2)n[nH]c1=S,-32.6,n,n,n,n,n
CC(C)(C)OC(=O)N/N=C\c1cccnc1,n,n,n,n,n,n
COc1cc(NC(=S)NC(=O)C(C)C)ccc1NC(=O)c1cc2ccccc2o1,n,x,n,n,n,x
C=CCNC(=O)N1c2ccccc2Sc2ccccc21,-23.9,n,n,n,n,n
CCOc1ccc(NCC(=O)c2ccc(C)cc2)cc1,-33.4,n,n,n,n,n
O=[N+]([O-])c1ccc(N/N=C/c2cccc(O)c2O)cc1,-30.6,n,n,n,n,n
COc1ccc(C2c3ccc4ccccc4c3Oc3ncn(CCCO)c(=N)c32)cc1 (configuration not stated),n,n,n,n,n,n
COc1cccc(OC)c1C(=O)Nc1ccc2c(c1)Cc1ccccc1-2,-22.9,n,n,n,n,n
Cc1ccc(-c2csc(N(CC3CCCO3)C(=O)c3ccco3)n2)cc1 (configuration not stated),x,n,n,n,n,n
CN(C)C1=NCCN1CCCC1CCCC1,n,n,n,n,n,n
COc1ccc(CN2CCC(=O)N([C@H](CO)CC(C)C)CC2)cc1,n,n,n,n,n,n
Nc1c(C(=O)NCc2ccco2)c2nc3ccccc3nc2n1CCc1ccccc1,-28,n,n,n,n,n
O=C(Nc1cccnc1)c1ccc(COc2ccccc2Br)o1,x,n,n,n,x,n
Cc1ccc(S(=O)(=O)N2CCOCC2)cc1NC(=O)COC(=O)/C=C/c1ccc(F)cc1,n,n,81,n,n,n
O=C(CSCCO)Nc1cccc2ccccc12,x,n,n,n,x,n
CCN(C(=O)[C@@H]1CCCN1C(=O)c1cccs1)c1nc2cc(Cl)ccc2s1,x,n,n,n,n,78
CCC(=O)C1CCCN(C(=O)c2ccc3nc(-c4cccc(OC)c4)oc3c2)C1 (configuration not stated),n,n,n,n,n,n
CC(=O)Nc1ccccc1OCc1nnc(-c2ccc(Cl)cc2)o1,n,n,n,n,n,n
O=C(Nc1cc([N+](=O)[O-])ccc1N1CCOCC1)c1ccco1,n,n,n,n,n,n
N#Cc1c(N)nc(SCC(=O)OCc2ccccc2)c(C#N)c1-c1ccco1,x,n,n,n,x,n
COc1ccc(CCNC(=O)CN2CCN(Cc3ccccc3F)C2=O)cc1OC,n,n,n,n,n,n
COc1ccc(/C=C2\SC(=S)N(CCC(=O)Nc3cccc(O)c3)C2=O)cc1,n,n,25,n,n,n
C[C@H](CO)N1C[C@H](C)[C@H](CN(C)Cc2ccc(-c3ccccc3)cc2)Oc2ccc(NS(=O)(=O)c3ccc(Cl)cc3)cc2CC1=O,n,x,x,x,n,x
COc1ccccc1-c1ccc2c(c1)O[C@@H](CN(C)C(=O)Nc1cccc(F)c1)[C@@H](C)CN([C@H](C)CO)S2(=O)=O,n,x,x,x,n,x
SMILES,rRNA inh HTS,SR-BI uptake up,dFosB activator,PvdQ inh,Xi reactivation,SR-BI DiI inh
Cc1cc(C)cc(C(=O)Nc2ccc(N3CCCC3)cc2)c1,-30,n,n,n,n,87
Cc1cc2ccccn2c1C(=O)c1cc([N+](=O)[O-])cc([N+](=O)[O-])c1,n,n,n,n,n,82
O=C1NC[C@@H](CCCCN2C[C@H](Cc3ccc(O)cc3)N(CCC3CCCCC3)C(=O)C2=O)N(CCc2ccc(O)cc2)C1=O,n,x,x,x,n,x
CN(C)C1(CNC(=O)CC(NC(=O)c2ccccc2Cl)c2ccccc2)CCCCC1 (configuration not stated),n,x,n,n,n,x
Cc1cc(C)n(-c2cc(N3CCOCC3)nc(-c3ccccc3)n2)n1,n,n,n,n,x,85
N#CCC(=O)Nc1ccc(C(=O)OCC(=O)NNC(=O)c2ccc(Cl)cc2)cc1,n,n,n,n,n,n
O=C(COc1cccnc1[N+](=O)[O-])N1CCC(Cc2ccccc2)CC1,n,n,n,n,n,n
Cc1csc2nc(SCC(=O)Nc3ccccc3F)[nH]c(=O)c12,n,n,23.6,n,n,n
C[C@@H]1CCCCO[C@H](CN(C)S(=O)(=O)c2cccs2)[C@H](C)CN([C@H](C)CO)C(=O)c2cc(NC(=O)CCC(F)(F)F)ccc2O1,n,x,x,x,n,x
COc1ccccc1C(=O)Nc1cccc(NC(=O)c2ccccc2C)c1,-34.5,n,n,n,n,n
Cc1ccc(Cn2c(=S)[nH]c3ccccc3c2=O)cc1,n,n,n,n,n,n
COc1ccc(-c2csc(-c3ccc(O)cc3)n2)cc1,-27.8,n,n,n,n,n
CCOC(=O)C1CCCN(Cc2ccccc2F)C1 (configuration not stated),x,n,n,n,x,n
C/C(=N\Nc1ccc(C(=O)O)cc1)c1ccc2c(c1)Nc1ccccc1S2,-45.3,x,n,n,n,x
COc1ccc(NC(=O)N(C)C[C@@H]2Oc3ccc(NC(=O)Nc4c(C)noc4C)cc3C(=O)N([C@@H](C)CO)C[C@@H]2C)cc1,n,x,x,x,n,x
O=C(NCc1cccc(C(F)(F)F)c1)C1CC(c2ccccc2[N+](=O)[O-])=NO1 (configuration not stated),-33.0,n,n,n,n,n
C/C(=N\NC(=O)CSCc1ccc(Cl)cc1)c1ccc(NC(=O)c2ccccc2)cc1,x,n,n,n,x,u
COC(OC)c1ccc(C#N)c(SCc2ccc(C)cc2)n1,-29,n,n,n,n,n
O=C(CN1C(=O)NC2(CCc3ccccc32)C1=O)Nc1cccc(Cl)c1 (configuration not stated),-30.4,x,n,n,n,x
CCN1C(=O)C(=CC=CN(C)c2ccccc2)SC1=S,n,x,x,x,n,x
COc1cccc(/C=N/NC(=O)c2ccc(N(C)S(=O)(=O)c3ccccc3)cc2)c1OC,n,n,n,n,n,82.8
COC(=O)[C@H](Cc1ccccc1)NCCCn1cnc(C(=O)Nc2ccc(C)c(C)c2)n1,-35,n,n,n,n,n
Cc1ccc(C(=O)Nc2ccc(N3CCN(C(=O)c4ccco4)CC3)cc2)c(Cl)c1,n,n,n,n,n,85
O=C(CC1CCCCC1)NCC1CCCO1 (configuration not stated),x,n,n,n,x,n
